Compound activity (PubChem)
UCH37 DUB inh: inhibitors of human UCH37 deubiquitinase, primary screen, biochemical, Ub-AMC cleavage, fluorescence; purified proteasome/UCH37; inhibition, % (test concentration not listed); actives 0.33% (n = 330,000);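 active = mean inhibition over replicate wells above about 20%, limit read from the data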
Target sequence (Q9Y5K5 whole entry, looked up): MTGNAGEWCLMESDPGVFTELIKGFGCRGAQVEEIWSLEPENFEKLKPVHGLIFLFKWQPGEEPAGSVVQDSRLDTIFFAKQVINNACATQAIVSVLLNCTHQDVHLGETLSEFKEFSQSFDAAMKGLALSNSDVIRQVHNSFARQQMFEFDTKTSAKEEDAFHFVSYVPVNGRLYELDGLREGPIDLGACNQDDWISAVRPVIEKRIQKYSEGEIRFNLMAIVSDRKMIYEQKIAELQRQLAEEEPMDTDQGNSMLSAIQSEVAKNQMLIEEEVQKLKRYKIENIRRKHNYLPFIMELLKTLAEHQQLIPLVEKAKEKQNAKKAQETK
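Material: human UCH37 enzyme supplied as purified proteasome complex / Amount: 0.15 nM proteasome as dispensed / Buffer or medium: pH 7.4 Tris-HCl (50 mM) with ovalbumin, ATP-MgCl2, DTT / Times: preincubation 30 min, reaction 25 min, room temperature / Technique: AMC fluorescence from Ub-AMC cleavage, excitation 355 nm, emission 460 nm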
CRFR2-BP antag: antagonists of CRF-BP/CRF-R2 complex, primary screen, cell-based, HEK293, calcium dye fluorescence, uHTS; CRF-induced calcium fluorescence; inhibition, % at 11.8 µM; actives 0.59% (n = 350,000); AID 588475, 2011;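 active = inhibition of the ligand-induced calcium signal above about 50% at the single tested concentration, limit read from the data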
hiPSC survival: enhancers of single-cell hiPSC survival, primary screen, ATPlite luminescence; 100% = ROCK inhibitor wells, 0% = DMSO; survival enhancement, % at 20 µM; actives 0.044% (n = 360,000); AID 602274, 2012; in the data active = survival enhancement above about 18%;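 note: cells exposed to compounds for 16 hours before the ATP read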
H9c2 protect: cardioprotection against H2O2-induced cell death, primary screen, uHTS, H9c2 cells, ATPLite luminescence | H9c2 cardiomyocytes, H2O2 injury protection, 2 h | protection from H2O2 cell death, % at 20 µM | actives 0.63% (n = 360,000);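 active = compounds giving at least 50% protection of heart cells from peroxide-induced death in the single-dose screen, raw or plate-pattern-corrected value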
CRFBP-R2 agonist: agonists of CRF-BP/CRF-R2 complex, primary screen, cell-based, HEK293, calcium dye fluorescence, uHTS; CRF-binding protein / CRF receptor 2 complex (human); calcium dye fluorescence (FLIPR); percent of saturating CRF peptide response; activation, % at 13.2 µM; actives 0.46% (n = 350,000); AID 588473, 2011;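 active = activation of at least 50%, plus an integration ratio under a set limit after plate pattern correction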
beta cell repl: inducers of MIN6 beta-cell proliferation, primary screen, ATP luminescence, uHTS; proliferation, % at 10 µM; AID 2380, 2010; MIN6 cells proliferation, ATPlite luminescence, 48 h; cells starved in 0.2% serum; 100% = growth in 10% serum; actives 0.29% (n = 330,000);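 active = compounds whose signal lies at least 3.5 SD above the mean of all wells on their plate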
Hits are given with their value; 0 = inactive; - = no result given. Only some compounds are listed: those with a hit (about 2.1% of all), similar ones and a draw of the others.

SMILES	UCH37 DUB inh	CRFR2-BP antag	hiPSC survival	H9c2 protect	CRFBP-R2 agonist	beta cell repl
CC(=NNc1ncc(Cl)cc1Cl)c1cccs1	0	-	-	-	-	-
Cc1ccc(N=C2C(=O)Nc3c(C)cccc32)cc1	0	0	0	0	0	0
O=C1CCN(CCCc2ccccc2)CCN1[C@H](CO)c1ccccc1	28	0	0	0	0	0
COc1ccc(CN2CCSCC2)cc1C	0	0	0	0	69	0
C(=NNc1nc2ccccc2[nH]1)c1cccc2nccnc12	0	-	-	-	-	-
COc1ccc(NCc2cc3cc(OC)ccc3[nH]c2=O)cc1	0	0	0	99	0	0
S=c1[nH]nc(-c2ccc3ccccc3n2)n1-c1cc(Cl)cc(Cl)c1	0	0	0	0	0	0
CC(=O)Nc1nnc(SCC(=O)NC(C)(C)C)s1	0	0	0	0	0	0
Cc1ccc(S(=O)(=O)N(CC(=O)N=Nc2c(O)[nH]c3ccccc23)c2ccc(C)c(C)c2)cc1	0	67	0	0	0	-
O=[N+]([O-])c1cc(C=NN/C(=N/c2ccccn2)c2ccccn2)ccc1O	0	-	-	-	-	-
COCC(=O)NN=C(C)CC(=O)Nc1ccccc1C(N)=O	0	-	-	-	-	-
O=C(N/N=C/c1cccc(O)c1)c1cc(-c2ccc3c(c2)OCO3)n[nH]1	-	0	0	76	0	0
CC(=NOCC(=O)OCC(=O)NC(=O)c1ccccc1)c1ccc2c(c1)OCO2	0	-	-	-	-	-
COc1ccc(S(=O)(=O)N2CCOCC2)cc1NC(=O)COC(=O)c1[nH]c(C)c(C(C)=O)c1C	0	0	0	0	0	0
CC1(c2ccc(OC(F)F)cc2)NC(=O)N(/N=C/c2c(O)ccc3ccccc23)C1=O (stereo not drawn)	-	0	0	0	87	0
O=C(NNC(=O)c1ccccc1OCc1ccccc1Cl)c1csc(N2CCOCC2)n1	0	0	0	52.0	0	0
CCN1C(=O)/C(=C/c2cccs2)SC1=NS(=O)(=O)c1ccc(C)cc1	0	-	-	-	-	-
O=C1N=C(N2C=CC(=C3C=CNC=C3)C=C2)/C(=C/N=NC(=O)c2ccccc2)S1	24	0	0	0	0	0
CC(C)NC(=S)NC(=O)c1ccc(-c2ccccc2)cc1	0	0	0	0	72	0
O=C(/C=C/c1ccc2ccccc2n1)N1CCN(S(=O)(=O)c2ccc(F)cc2)CC1	0	0	0	0	0	0
Cc1cc(/C=C2\C(=N)N3N=C(c4ccco4)SC3=NC2=O)c(C)n1Cc1ccccc1	-	0	0	0	0	0
O=C(CCc1ccccc1)NCC(=O)N/N=C/c1ccc(O)cc1O	-	0	0	53.1	0	0
CN(C)c1ccc(/C=C(/C(=O)c2ccc(Cl)cc2Cl)n2cncn2)cc1	0	0	0	0	71	0
COc1ccc(-c2csc(NC(=O)CSc3nc(C)cs3)n2)cc1	0	0	0	0	0	0
COC1=C/C(=C/c2c(N)n3cc(C)sc3nc2=O)C=CC1=O	0	0	0	0	60.7	0
SMILES	UCH37 DUB inh	CRFR2-BP antag	hiPSC survival	H9c2 protect	CRFBP-R2 agonist	beta cell repl
COc1ccc(NC(=O)CN(C)C(=O)c2cc(-c3cccs3)nn2-c2ccccc2)cc1	0	0	0	0	0	0
CCCN(CCC)CCCNC(=O)c1cc2cc3ccc(OC)cc3nc2o1	0	0	0	0	0	0
COc1ccc2cc3cc(C(=O)NCCc4ccc(OC)c(OC)c4)oc3nc2c1	0	0	0	87.2	0	0
O=C(NN=Cc1cccc([N+](=O)[O-])c1)c1cc(-c2ccccc2)nc2ccccc12	0	-	-	-	-	-
OC(Cc1ccncc1)(c1ccccc1)c1ccccc1	25	0	0	0	0	0
O=C(NN=Cc1ccc([N+](=O)[O-])o1)c1cncc(Br)c1	0	-	-	-	-	-
CC1CN(S(=O)(=O)c2ccc(C(=O)N3CCc4ccccc43)cc2)CC(C)O1 (stereo not drawn)	0	110	0	0	0	0
COc1ccc(CNC(=O)C2=C(C)C(=O)OC23CCC(C)CC3)cc1 (stereo not drawn)	0	0	0	0	0	0
Cc1ccccc1NC1=C/C(=N\S(=O)(=O)c2ccc(C(=O)O)cc2)c2ccccc2C1=O	94	0	0	0	0	0
COc1ccc(/C=N/N2CCN(c3ccncc3S(=O)(=O)N3CCCCC3)CC2)cc1	-	0	0	0	0	0
O=C(NC1CCCCC1)N(Cc1nc2ccccc2c(=O)[nH]1)C1CCCCC1	0	0	28	0	0	0
CCOC(=O)CNC(=O)CSc1nc2nc(C)c(Br)cc2[nH]1	0	0	0	50	0	0
O=C(NN1C(=O)CSC1=S)c1cccnc1	0	77	0	0	0	0
CC(C)(C)c1ccc(-n2nc(C(N)=O)c(O)cc2=O)cc1	0	0	0	0	0	0
Cc1[nH]n(C2=NCCS2)c(=O)c1N=Nc1cccc(C(F)(F)F)c1	0	0	0	61.7	0	0
COC(=O)C1=C(C)N(CCc2ccc(OC)cc2)C(=O)C1	0	0	0	100	0	0
COc1ccc(C2CC(c3c(O)cc(C)oc3=O)=NCCS2)c(OC)c1 (stereo not drawn)	0	0	0	0	0	0
C/C(=N\NC(=O)c1cccc(N/N=C(\C)c2ccncc2)c1)c1ccncc1	-	0	0	68	0	0
CN1CC=C2C(C#N)=C(N)C(C#N)(C#N)C(c3ccsc3)C2C1 (stereo not drawn)	0	0	0	0	0	0
CCC(Sc1nc(N)cc(=O)[nH]1)C(=O)NC(C(=O)OC)c1ccccc1 (stereo not drawn)	32	0	-	-	0	0
C[C@]12CCC3c4ccc(O)cc4CCC3C1CCC2=NN (stereo partly drawn)	0	-	-	-	-	-
CCOC(=O)c1c(N=CC2=C(O)CC(C)(C)CC2=O)sc(C(C)=O)c1C	0	-	-	-	-	-
O=Nc1c(O)n(Cc2c(Cl)cccc2Cl)c2ccccc12	0	0	0	0	163	0
COc1ccc2ccccc2c1C=NN1C(=O)CSC1=S	0	-	-	-	-	-
CC(=O)N(/N=C1\Sc2ccccc2C1=O)c1cccc(C)c1	-	0	0	0	0	0
SMILES	UCH37 DUB inh	CRFR2-BP antag	hiPSC survival	H9c2 protect	CRFBP-R2 agonist	beta cell repl
Cc1cc(N2CCOCC2)nc(NCc2ccccc2)n1	0	0	0	0	122	0
O=C(CSc1ccccc1)N(c1ccc(Br)cc1)c1nccs1	0	50	0	0	0	0
CCCCc1cc(=O)oc2cc(O)ccc12	0	0	0	52.5	0	0
CN(C)C=NC(=S)Nc1ccccc1	0	-	-	-	-	-
Cc1nonc1C(=O)NN=Cc1ccccc1	0	-	-	-	-	-
CCN(CC)c1ccc(C=NNC(=O)CNC(=O)c2cccnc2)cc1	0	-	-	-	-	-
